According to ChEMBL document CHEMBL3259628, “Discovery of novel 2-((pyridin-3-yloxy)methyl)piperazines as α7 nicotinic acetylcholine receptor modulators for the treatment of inflammatory disorders” (J Med Chem, 2014):
Active and inactive are the calls of the source. No cut-off for these calls is given here.

Tests used:
Cytochrome P450 2D6 = Cytochrome P450 2D6 (Homo sapiens, UniProt P10635); test: Inhibition of CYP2D6 (unknown origin); assay type: ADME
Procedure, shortened: (§1)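 Each of five Cyp isoforms assayed with single probe substrates rather than a substrate cocktail. Run in duplicate at Cerep. IC50 lines come from a 5-concentration titration curve.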

Cytochrome P450 3A4 = Cytochrome P450 3A4 (Homo sapiens, UniProt P08684); test: Inhibition of CYP3A4 (unknown origin); assay type: ADME; procedure, shortened: as §1
[1] = Ratio of drug uptake in brain to plasma in iv dosed mouse measured after 5 to 30 mins; assay type: ADME, organism-based; conditions: brain and plasma, read-out: BPR
[2] = biological target: Histamine H3 receptor (Homo sapiens) (UniProt Q9Y5N1); test: Inhibition of human histamine H3 receptor at 10 uM
Procedure, shortened: (§2)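 Receptor, ion channel and transporter binding panel run at Cerep in duplicate. Percent inhibition measured at 10 μM compound.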

[3] = Half life in rat at 1 mg/kg, iv; assay type: ADME, organism-based; design: dose 1 mg/kg, route intravenous; conditions: in vivo
Mus musculus [4] = test: (§3) Antiinflammatory activity against ovalbumin-induced allergic lung inflammation BALB/c mouse model assessed as reduction in eosinophils in brochoalveolar lavage fluid at 0.2 mg/kg, po bid administered on day 29 to 31 post ovalbumin challenge measured 8 hrs post last challenge relative to vehicle-treated control; assay type: functional, organism-based; design: dose 0.2 mg/kg
Procedure, shortened: (§4)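 Balb/c mice sensitized with ovalbumin by IP injection on days 1 and 14, then challenged intranasally with 100 μg ovalbumin on days 29, 30 and 31. Compound in saline given orally starting 30 min before each challenge; groups of six mice. Sham groups were saline-sensitized and allergen-challenged. BAL taken 8 h after the last challenge, with differential cell counts on slides.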

Rattus norvegicus = species: Rattus norvegicus; test: Inhibition of rat sodium channel site 2 at 10 uM; procedure, shortened: as §2
[5] = biological target: Voltage-gated inwardly rectifying potassium channel KCNH2 (Homo sapiens, UniProt Q12809); test: Inhibition of human ERG by whole-cell voltage clamp assay
Cytochrome P450 1A2 = Cytochrome P450 1A2 (Homo sapiens, UniProt P05177); test: Inhibition of CYP1A2 (unknown origin); assay type: ADME; procedure, shortened: as §1
[6] = Clearance in rat at 1 mg/kg, iv; assay type: ADME, organism-based; design: dose 1 mg/kg, route intravenous; conditions: in vivo
[7] = Half life in rat at 15 mg/kg, po; assay type: ADME, organism-based; design: dose 15 mg/kg, route oral; conditions: in vivo
[8] = Oral bioavailability in mouse at 5 mg/kg; assay type: ADME, organism-based; conditions: in vivo
Mus musculus [9] = test: as §3, with “neutrophils” for “eosinophils”; assay type: functional, organism-based; design: dose 0.2 mg/kg; conditions: Bronchoalveolar lavage; procedure, shortened: as §4
[10] = Clearance in mouse at 1 mg/kg, iv; assay type: ADME, organism-based; design: dose 1 mg/kg, route intravenous; conditions: in vivo
Mus musculus [11] = test: as §3, with “total blood cells” for “eosinophils”, “1” for “0.2”; assay type: functional; procedure, shortened: as §4
Mus musculus [12] = test: as §3, with “neutrophils” for “eosinophils”, “5” for “0.2”; assay type: functional; conditions: Bronchoalveolar lavage; procedure, shortened: as §4
[13] = biological target: Neuronal acetylcholine receptor subunit alpha-7 (Rattus norvegicus, UniProt Q05941); test: Inhibition of biotinylated alpha-bungarotoxin binding to alpha7 nAChR in rat PC12 cells by FACS analysis; assay type: cell-based, PC-12
Procedure, shortened: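 Rat PC12 cells in binding buffer (PBS, 1.0% FBS, 0.02% sodium azide), 0.1% DMSO; biotinylated α-bungarotoxin 10 nM final, 1 h at room temperature; nonspecific binding defined with 1.5 μM unlabeled toxin. After washing, phycoerythrin-streptavidin 1.0 μg/mL final, 15 min in the dark; read by FACS. Screened at 10 and 1 μM, then eight-point 3-fold dilution IC50; mean of two or more experiments.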

Mus musculus [14] = test: as §3, with “neutrophils” for “eosinophils”, “1” for “0.2”; assay type: functional; conditions: Bronchoalveolar lavage; procedure, shortened: as §4
Cytochrome P450 2C9 = Cytochrome P450 2C9 (Homo sapiens, UniProt P11712); test: Inhibition of CYP2C9 (unknown origin); assay type: ADME; procedure, shortened: as §1
Mus musculus [15] = test: as §3, with “neutrophils” for “eosinophils”, “30” for “0.2”; assay type: functional, organism-based; design: dose 30 mg/kg; conditions: Bronchoalveolar lavage; procedure, shortened: as §4
[16] = Oral bioavailability in rat at 15 mg/kg; assay type: ADME, organism-based; conditions: in vivo
[17] = Half life in mouse at 5 mg/kg, po; assay type: ADME, organism-based; design: dose 5 mg/kg, route oral; conditions: in vivo
Mus musculus [18] = test: as §3, with “5” for “0.2”; assay type: functional; procedure, shortened: as §4
Cytochrome P450 2C19 = Cytochrome P450 2C19 (Homo sapiens, UniProt P33261); test: Inhibition of CYP2C19 (unknown origin); assay type: ADME; procedure, shortened: as §1
Mus musculus [19] = test: as §3, with “total blood cells” for “eosinophils”, “30” for “0.2”; assay type: functional, organism-based; design: dose 30 mg/kg; procedure, shortened: as §4
[20] = Cmax in rat at 15 mg/kg, po; assay type: ADME, organism-based; design: dose 15 mg/kg, route oral; conditions: in vivo
Mus musculus [21] = test: as §3, with “total blood cells” for “eosinophils”; assay type: functional, organism-based; design: dose 0.2 mg/kg; procedure, shortened: as §4
Mus musculus [22] = test: as §3, with “total blood cells” for “eosinophils”, “5” for “0.2”; assay type: functional; procedure, shortened: as §4
[23] = Cmax in mouse at 5 mg/kg, po; assay type: ADME, organism-based; design: dose 5 mg/kg, route oral; conditions: in vivo
Mus musculus [24] = test: as §3, with “30” for “0.2”; assay type: functional, organism-based; design: dose 30 mg/kg; procedure, shortened: as §4
[25] = biological target: Neuronal acetylcholine receptor; alpha4/beta2 (Homo sapiens, UniProt P17787+P43681); test: Inhibition of human alpha4beta2 nAChR at 10 uM by binding assay
[26] = Half life in mouse at 1 mg/kg, iv; assay type: ADME, organism-based; design: dose 1 mg/kg, route intravenous; conditions: in vivo
Mus musculus [27] = test: as §3, with “1” for “0.2”; assay type: functional; procedure, shortened: as §4

Sequence of Neuronal acetylcholine receptor subunit alpha-7 (Q05941 whole entry): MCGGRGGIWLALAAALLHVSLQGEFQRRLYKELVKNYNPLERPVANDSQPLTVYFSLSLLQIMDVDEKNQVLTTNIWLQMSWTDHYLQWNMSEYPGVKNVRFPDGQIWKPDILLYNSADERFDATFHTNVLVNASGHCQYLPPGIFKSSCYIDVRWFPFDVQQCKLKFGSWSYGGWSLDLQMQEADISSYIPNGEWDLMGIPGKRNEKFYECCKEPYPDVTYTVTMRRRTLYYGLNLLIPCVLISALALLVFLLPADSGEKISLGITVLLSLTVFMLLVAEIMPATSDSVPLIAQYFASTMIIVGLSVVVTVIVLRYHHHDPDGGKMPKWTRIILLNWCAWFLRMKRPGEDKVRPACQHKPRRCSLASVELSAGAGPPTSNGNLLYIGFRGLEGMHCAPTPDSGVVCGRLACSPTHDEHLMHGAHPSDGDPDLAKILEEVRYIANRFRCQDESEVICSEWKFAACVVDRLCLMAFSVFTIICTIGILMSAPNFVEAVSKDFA
Sequence of Voltage-gated inwardly rectifying potassium channel KCNH2 (Q12809 whole entry): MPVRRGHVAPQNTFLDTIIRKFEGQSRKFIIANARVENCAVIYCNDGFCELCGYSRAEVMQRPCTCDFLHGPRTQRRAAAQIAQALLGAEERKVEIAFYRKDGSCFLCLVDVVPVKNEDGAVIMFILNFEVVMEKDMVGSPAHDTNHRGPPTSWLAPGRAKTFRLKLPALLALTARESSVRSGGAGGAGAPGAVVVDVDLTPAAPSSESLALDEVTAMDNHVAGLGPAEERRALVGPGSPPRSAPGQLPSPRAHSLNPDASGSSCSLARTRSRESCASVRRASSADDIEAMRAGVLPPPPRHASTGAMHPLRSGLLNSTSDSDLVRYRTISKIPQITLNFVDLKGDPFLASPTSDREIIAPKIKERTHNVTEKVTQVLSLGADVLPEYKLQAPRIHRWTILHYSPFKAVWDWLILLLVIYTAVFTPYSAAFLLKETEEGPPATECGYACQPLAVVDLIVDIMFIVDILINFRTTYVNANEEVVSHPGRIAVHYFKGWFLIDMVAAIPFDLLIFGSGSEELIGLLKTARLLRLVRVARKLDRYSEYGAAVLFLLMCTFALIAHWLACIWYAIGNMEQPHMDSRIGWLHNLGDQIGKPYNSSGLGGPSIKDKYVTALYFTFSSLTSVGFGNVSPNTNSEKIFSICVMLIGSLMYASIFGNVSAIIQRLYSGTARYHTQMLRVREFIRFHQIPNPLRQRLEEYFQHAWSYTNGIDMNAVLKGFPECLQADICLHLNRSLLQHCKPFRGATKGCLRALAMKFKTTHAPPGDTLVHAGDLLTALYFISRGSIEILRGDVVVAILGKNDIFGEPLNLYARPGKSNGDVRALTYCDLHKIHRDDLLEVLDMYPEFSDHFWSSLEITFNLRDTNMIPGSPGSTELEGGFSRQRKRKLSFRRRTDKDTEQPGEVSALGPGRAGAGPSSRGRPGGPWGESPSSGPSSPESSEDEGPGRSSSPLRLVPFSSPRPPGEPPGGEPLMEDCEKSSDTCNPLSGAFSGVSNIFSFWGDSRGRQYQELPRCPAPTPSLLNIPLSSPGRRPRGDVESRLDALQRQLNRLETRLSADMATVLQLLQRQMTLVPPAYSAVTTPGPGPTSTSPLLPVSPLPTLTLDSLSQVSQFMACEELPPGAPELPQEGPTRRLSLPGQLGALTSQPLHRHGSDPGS
Sequence of Cytochrome P450 2C9 (P11712 whole entry): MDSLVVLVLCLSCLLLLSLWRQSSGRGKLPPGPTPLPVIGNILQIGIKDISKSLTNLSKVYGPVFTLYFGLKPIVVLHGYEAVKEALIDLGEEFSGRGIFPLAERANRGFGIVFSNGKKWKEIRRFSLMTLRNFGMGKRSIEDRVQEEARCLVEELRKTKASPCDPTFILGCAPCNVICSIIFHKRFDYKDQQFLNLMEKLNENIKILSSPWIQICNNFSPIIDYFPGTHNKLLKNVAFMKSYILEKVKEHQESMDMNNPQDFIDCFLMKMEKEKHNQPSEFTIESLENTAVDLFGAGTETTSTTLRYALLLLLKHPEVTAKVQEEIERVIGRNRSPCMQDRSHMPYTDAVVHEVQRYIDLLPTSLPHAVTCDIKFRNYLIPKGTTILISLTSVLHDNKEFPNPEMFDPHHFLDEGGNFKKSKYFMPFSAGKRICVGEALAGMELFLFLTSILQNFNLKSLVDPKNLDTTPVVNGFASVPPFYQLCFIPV
Sequence of Cytochrome P450 2C19 (P33261 whole entry): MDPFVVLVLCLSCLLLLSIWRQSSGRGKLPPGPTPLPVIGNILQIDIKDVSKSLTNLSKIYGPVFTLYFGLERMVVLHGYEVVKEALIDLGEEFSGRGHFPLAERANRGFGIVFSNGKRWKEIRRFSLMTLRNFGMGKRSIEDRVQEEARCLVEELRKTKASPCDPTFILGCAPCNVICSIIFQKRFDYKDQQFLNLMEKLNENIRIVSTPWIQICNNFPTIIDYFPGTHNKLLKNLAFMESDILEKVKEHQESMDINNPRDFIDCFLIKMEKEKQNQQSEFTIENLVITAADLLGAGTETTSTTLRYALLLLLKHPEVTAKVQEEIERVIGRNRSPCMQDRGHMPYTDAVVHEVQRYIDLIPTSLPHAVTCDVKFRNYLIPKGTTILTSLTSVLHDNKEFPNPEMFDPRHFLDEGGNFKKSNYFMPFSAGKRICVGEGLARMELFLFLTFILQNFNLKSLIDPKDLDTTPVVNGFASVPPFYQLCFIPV
Sequence of Cytochrome P450 1A2 (P05177 whole entry): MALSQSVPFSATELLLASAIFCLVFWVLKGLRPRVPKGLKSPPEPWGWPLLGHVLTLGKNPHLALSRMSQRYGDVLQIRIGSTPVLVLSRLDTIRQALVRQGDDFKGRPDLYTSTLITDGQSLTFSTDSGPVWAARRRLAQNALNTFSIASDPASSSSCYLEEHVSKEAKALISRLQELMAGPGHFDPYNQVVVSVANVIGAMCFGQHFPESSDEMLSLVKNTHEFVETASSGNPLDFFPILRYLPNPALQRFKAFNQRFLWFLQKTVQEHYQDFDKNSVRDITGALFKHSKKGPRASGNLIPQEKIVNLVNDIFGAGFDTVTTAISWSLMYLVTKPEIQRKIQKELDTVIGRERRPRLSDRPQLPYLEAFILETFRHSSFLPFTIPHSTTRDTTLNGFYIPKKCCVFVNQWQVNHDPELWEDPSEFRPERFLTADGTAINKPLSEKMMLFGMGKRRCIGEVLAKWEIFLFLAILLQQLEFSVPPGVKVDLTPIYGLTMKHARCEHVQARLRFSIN
Sequence of Cytochrome P450 2D6 (P10635 whole entry, canonical isoform): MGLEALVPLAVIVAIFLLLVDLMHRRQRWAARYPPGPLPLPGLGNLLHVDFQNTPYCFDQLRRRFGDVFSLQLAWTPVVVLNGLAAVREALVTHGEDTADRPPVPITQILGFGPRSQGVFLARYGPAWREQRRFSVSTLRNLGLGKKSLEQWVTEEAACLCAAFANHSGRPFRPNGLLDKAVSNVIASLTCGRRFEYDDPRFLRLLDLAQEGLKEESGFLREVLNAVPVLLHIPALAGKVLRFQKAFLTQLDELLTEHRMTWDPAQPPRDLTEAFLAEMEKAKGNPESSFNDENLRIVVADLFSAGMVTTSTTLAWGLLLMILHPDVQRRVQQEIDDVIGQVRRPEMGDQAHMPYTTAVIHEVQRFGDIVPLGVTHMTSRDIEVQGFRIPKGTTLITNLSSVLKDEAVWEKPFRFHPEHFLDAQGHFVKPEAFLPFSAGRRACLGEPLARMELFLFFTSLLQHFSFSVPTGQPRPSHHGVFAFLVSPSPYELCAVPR
Sequence of Histamine H3 receptor (Homo sapiens) (Q9Y5N1 whole entry): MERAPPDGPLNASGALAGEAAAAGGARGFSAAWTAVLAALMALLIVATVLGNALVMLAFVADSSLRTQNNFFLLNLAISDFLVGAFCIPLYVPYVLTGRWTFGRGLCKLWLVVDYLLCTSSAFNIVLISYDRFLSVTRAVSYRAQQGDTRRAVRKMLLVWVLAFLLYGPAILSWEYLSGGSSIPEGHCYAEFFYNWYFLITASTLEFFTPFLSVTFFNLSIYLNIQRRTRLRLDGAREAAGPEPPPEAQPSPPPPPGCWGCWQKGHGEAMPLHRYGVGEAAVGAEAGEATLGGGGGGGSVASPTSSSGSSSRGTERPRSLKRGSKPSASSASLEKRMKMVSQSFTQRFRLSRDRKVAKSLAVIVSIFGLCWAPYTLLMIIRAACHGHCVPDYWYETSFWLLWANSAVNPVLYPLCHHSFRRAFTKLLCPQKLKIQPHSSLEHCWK
Sequence of Cytochrome P450 3A4 (P08684 whole entry): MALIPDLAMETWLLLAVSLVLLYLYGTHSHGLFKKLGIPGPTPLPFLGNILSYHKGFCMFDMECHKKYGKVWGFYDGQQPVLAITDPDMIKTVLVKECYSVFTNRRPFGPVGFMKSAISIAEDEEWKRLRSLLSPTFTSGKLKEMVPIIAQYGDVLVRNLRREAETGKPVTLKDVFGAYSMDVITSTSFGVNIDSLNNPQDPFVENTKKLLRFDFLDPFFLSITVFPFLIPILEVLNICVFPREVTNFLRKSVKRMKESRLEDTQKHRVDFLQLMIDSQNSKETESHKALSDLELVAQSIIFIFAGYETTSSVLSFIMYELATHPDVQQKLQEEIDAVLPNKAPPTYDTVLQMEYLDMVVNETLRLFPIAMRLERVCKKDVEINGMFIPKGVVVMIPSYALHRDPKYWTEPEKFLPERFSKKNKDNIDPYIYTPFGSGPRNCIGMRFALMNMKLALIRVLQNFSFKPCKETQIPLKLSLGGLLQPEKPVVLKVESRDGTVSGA

Compound `COc1ccc(NC(=O)N2CCNC[C@@H]2COc2cccnc2)cc1.Cl` has an IC50 (Cytochrome P450 2D6) greater than 100 µM, an IC50 (Cytochrome P450 3A4) greater than 100 µM and a Kp [1] of no more than 0.06. For the same compound, the inhibition [2] was 86%, the half-life [3] was 1.22 h and the inhibition (Mus musculus [4]) was “inactive”. The inhibition (Rattus norvegicus) was 48%, the IC50 [5] was 31 µM and the IC50 (Cytochrome P450 1A2) was greater than 100 µM. It also gave a clearance [6] of 86 mL/min/kg, a half-life [7] of 2.35 h and a bioavailability [8] of 76%. The inhibition (Mus musculus [9]) was “inactive”, the clearance [10] was 103 mL/min/kg and the inhibition in vivo at 1 mg/kg (Mus musculus [11]) was 53%. For the same compound, the inhibition in vivo at 5 mg/kg (Mus musculus [12]) was 70%, the IC50 [13] was 0.019 µM and the inhibition in vivo at 1 mg/kg (Mus musculus [14]) was 61%. The IC50 (Cytochrome P450 2C9) was greater than 100 µM, the inhibition (Mus musculus [15]) was “inactive” and the bioavailability [16] was 89%. The half-life [17] was 1.73 h, the inhibition in vivo at 5 mg/kg (Mus musculus [18]) was 74% and the IC50 (Cytochrome P450 2C19) was greater than 100 µM. For the same compound, the inhibition (Mus musculus [19]) was “inactive”, the Cmax [20] was 751 ng/mL and the inhibition (Mus musculus [21]) was “inactive”. For the same compound, the inhibition in vivo at 5 mg/kg (Mus musculus [22]) was 63%, the Cmax [23] was 950 nM and the inhibition (Mus musculus [24]) was “inactive”. It also gave an inhibition [25] of 10%, a half-life [26] of 0.65 h and an inhibition in vivo at 1 mg/kg (Mus musculus [27]) of 48%.
